An excerpt weighted towards active compounds, which were near 3.7% of everything screened.
hERG rescue: hERG (human) protection from proarrhythmic block; activation (rescue from dofetilide block), less the hit threshold, % at 10 µM; 310,000 tested, 0.51% active; Q12809; CHO-hERG, FluxOR thallium flux, dofetilide IC70 present; AID 1511;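 active means activation above the mean of controls blocked by dofetilide plus 5 SD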;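 further: thallium influx through hERG after potassium depolarization seen as dye fluorescence rise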
Kir21 inh: Kir2.1 (mouse) channel inhibition; P35561; HEK293-Kir2.1, FluxOR thallium flux fluorescence; stronger effect = lower value; B-score at 10 µM; 310,000 tested, 0.85% active; AID 1672;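 active means fluorescence ratio B-score at or below minus 3 SD of library scores, with starting-brightness B-score within 2 SD, cut at about -4.2 in these data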;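 further: channel flux triggered by added potassium and thallium sulfate stimulus; B-score of peak minus minimum fluorescence over baseline after thallium stimulus; more negative B-score means stronger Kir2.1 block with less thallium influx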
KCNQ1 inh: blocks the human KCNQ1 potassium channel. B-score at 10 µM. P51787. CHO-K1 KCNQ1, FluxOR thallium flux fluorescence; stronger effect = higher value. 310,000 tested, 1.3% active;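 active means compounds whose thallium flux B-score, printed positive for inhibition, exceeds three library SD while starting fluorescence stays within three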;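 further: channel opened by potassium depolarization with thallium stimulus after 20 min compound exposure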
KCNQ1 pot: potentiators or activators of human KCNQ1 potassium channel; P51787; CHO-K1 KCNQ1, thallium flux FluxOR fluorescence; stronger effect = higher value; B-score at 10 µM; 310,000 tested, 0.35% active;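 active means fluorescence ratio B-score, a plate-corrected score, at least three library SD, with initial intensity B-score within 5 SD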
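Test system: CHO-K1 cells stably expressing KCNQ1 / Medium: assay buffer / Also added: depolarizing K+/Tl+ stimulus, K2SO4 and Tl2SO4 each 12.5 mM in 5x stock / Incubation: 90 min dye loading and 20 min compound exposure, both at room temperature / Signal: thallium influx via FluxOR fluorescence, kinetic imaging / Evaluation: B score of baseline-normalized fluorescence ratio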
KCNK9 block: blocks the human KCNK9 two-pore domain potassium channel. HEK293 KCNK9, FluxOR thallium flux fluorescence; stronger effect = lower value. 310,000 tested, 1.2% active. B-score at 10 µM. Q9NPC2. AID 488922;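 active means ratio B-score over 3 SD below the library mean, with starting fluorescence within 5 SD of its mean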;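 further: negative B-score means less thallium flux so channel inhibition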
Target sequence (Q9NPC2 whole entry, looked up, the tested form may be a part): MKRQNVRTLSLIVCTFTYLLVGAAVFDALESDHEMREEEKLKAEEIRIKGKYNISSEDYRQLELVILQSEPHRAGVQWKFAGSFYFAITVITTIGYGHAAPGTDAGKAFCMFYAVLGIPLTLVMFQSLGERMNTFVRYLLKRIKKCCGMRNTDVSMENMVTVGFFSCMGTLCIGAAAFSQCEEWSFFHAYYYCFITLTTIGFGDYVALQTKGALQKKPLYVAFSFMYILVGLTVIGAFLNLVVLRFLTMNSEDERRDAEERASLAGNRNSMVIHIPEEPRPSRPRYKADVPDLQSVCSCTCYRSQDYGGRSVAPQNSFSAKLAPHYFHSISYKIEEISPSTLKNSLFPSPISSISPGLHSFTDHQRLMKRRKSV
KCNK3 block: human KCNK3 channel inhibition, primary screen | O14649 | B-score at 10 µM | AID 602410 | CHO-KCNK3 thallium flux, FluxOR fluorescence; stronger effect = lower value | 340,000 tested, 0.84% active;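 active means B-score under library mean minus 4 SD, starting fluorescence ratio at most library mean plus 5 SD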;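 further: more negative B-score means stronger inhibition of thallium flux through KCNK3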
Target sequence (O14649 whole entry, looked up): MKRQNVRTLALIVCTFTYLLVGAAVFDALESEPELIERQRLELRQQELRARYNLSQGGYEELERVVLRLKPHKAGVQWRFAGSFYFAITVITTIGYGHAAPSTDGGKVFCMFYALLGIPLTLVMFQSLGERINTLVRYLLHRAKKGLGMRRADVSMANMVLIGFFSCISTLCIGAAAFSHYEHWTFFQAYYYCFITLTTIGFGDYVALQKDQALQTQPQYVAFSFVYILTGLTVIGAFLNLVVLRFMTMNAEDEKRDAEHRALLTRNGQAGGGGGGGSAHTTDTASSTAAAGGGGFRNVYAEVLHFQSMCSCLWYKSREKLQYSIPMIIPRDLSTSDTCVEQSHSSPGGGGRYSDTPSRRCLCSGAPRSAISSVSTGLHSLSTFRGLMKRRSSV
KCNQ1 block val: reconfirmed blocker of the human KCNQ1 potassium channel; AID 588353; KCNQ1 cell line, FluxOR thallium flux fluorescence; 1,600 tested, 93% active; shares compounds with KCNQ1 inh; inhibition, % at 10 µM;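 active means primary screen active, with duplicate mean exceeding buffer control mean plus 3 SD of buffer wells, cut at about 28% in these data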
CHO KCNQ1 ctr: KCNQ1 inhibitor counter-screen hit in parental CHO cells; shares compounds with KCNQ1 inh; parental CHO-K1, FluxOR thallium flux fluorescence ratio; stronger effect = lower value; zero means no signal rise above baseline; fluorescence ratio (Tl flux) at 10 µM; 1,600 tested, 21% active;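 active means mean of duplicate thallium-flux fluorescence ratios in parental host cells more than 5 SD below the buffer control mean, cut at about 0.38 in these data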;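 further: ratio is peak minus minimum fluorescence divided by baseline fluorescence; actives read low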
KCNQ1 ephys val: confirmation of human KCNQ1 potassium channel inhibitors by electrophysiology | shares compounds with KCNQ1 inh | KCNQ1-CHO cells, automated patch clamp current | calls only at 10 µM | 490 tested, 20% active | AID 624120;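 active means KCNQ1 current drop exceeding 3 SD of negative control wells, seen in both duplicate runs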;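 further: steady state current during a 2 s step from -80 to +40 mV; negative values mean current inhibition and positive values mean potentiation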
KCNQ2 inh: KCNQ1 inhibitor that also blocks rat KCNQ2 channel; inhibition, % at 10 µM; KCNQ2 cells, FluxOR thallium flux fluorescence; 1,600 tested, 71% active; shares compounds with KCNQ1 inh;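 active means mean percent inhibition of the KCNQ2 thallium signal more than 5 SD above the buffer-only control wells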;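 further: KCNQ2 expressed in CHO cells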
KCNQ1-KCNE1 inh: KCNQ1 inhibitor that also blocks human KCNQ1/KCNE1 channel. shares compounds with KCNQ1 inh. KCNQ1/KCNE1 cells, FluxOR thallium flux fluorescence. inhibition, % at 10 µM. 1,600 tested, 77% active. AID 652147;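 active means mean percent inhibition of duplicate wells above the buffer-only control mean plus 3 SD of those controls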
KCNK9 inh conf: confirmation of human KCNK9 potassium channel inhibitors. 4,900 tested, 43% active. HEK293 KCNK9 cells, FluxOR thallium flux fluorescence. shares compounds with KCNK9 block. inhibition, % at 10 µM;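 active means thallium signal inhibited by more than 5 SD of the compound-free buffer control wells, on both duplicate plates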
Kir21 sel: selectivity of KCNK9 modulators against mouse Kir2.1; shares compounds with KCNK9 block; Kir2.1 cells, FluxOR thallium flux fluorescence; inhibition, % at 10 µM; 4,900 tested, 4% active;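 active means thallium signal drop more than 5 SD beyond the mean of the no-compound control wells, seen in both duplicate plates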;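 further: signal is fluorescence rise after thallium addition divided by baseline fluorescence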
HEK293 Tl ctr: second check of KCNK9 modulator effects in non-induced HEK293 cells | shares compounds with KCNK9 block | FluxOR thallium flux | inhibition, % at 10 µM | 4,900 tested, 40% active;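 active means thallium signal drop beyond 5 SD of the untreated control mean, on both duplicate plates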
KCNK3 inh conf: human KCNK3 channel inhibition, confirmation assay | shares compounds with KCNK3 block | AID 651638 | 2,400 tested, 99% active | CHO-KCNK3 thallium flux, FluxOR fluorescence; 0% buffer, 100% carvedilol maximal block | ratio percent of control, % at 10 µM;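 active means ratio percent of control, averaged over triplicates, above buffer control mean plus 5 SD, cut at about 64% in these data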;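 further: ratio is the fluorescence rise from min to max over baseline after thallium stimulus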
KCNK3 noninduced: activity in cells without induced KCNK3 expression; shares compounds with KCNK3 block; non-induced KCNK3 parental cells, FluxOR thallium flux; stronger effect = lower value; thallium flux ratio (lower = more inhibition) at 10 µM; 2,400 tested, 40% active;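 active means thallium flux ratio, averaged over three wells, more than 5 SD below the buffer control mean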;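 further: host cells are CHO cells without KCNK3 induction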
A number is an active result; - = inactive; . = not tested or not shown; + = active, no number.

SMILES	hERG rescue	Kir21 inh	KCNQ1 inh	KCNQ1 pot	KCNK9 block	KCNK3 block	KCNQ1 block val	CHO KCNQ1 ctr	KCNQ1 ephys val	KCNQ2 inh	KCNQ1-KCNE1 inh	KCNK3 inh conf	KCNK3 noninduced	others
CC(C)COc1ccc(C(=O)NC(CC(C)C)C(=O)O)cc1 (stereo not drawn)	-	-	-	-	-	-	.	.	.	.	.	.	.
NC(=O)c1ccccc1OCc1nc2ccccc2s1	-	-	-	-	-	-	.	.	.	.	.	.	.	KCNK9 inh conf=-;Kir21 sel=-;HEK293 Tl ctr=-
Cc1ccc(NC(=O)c2sc3ccccc3c2Cl)nc1	-	-	-	-	-15	-	.	.	.	.	.	87	-	KCNK9 inh conf=56%;Kir21 sel=-;HEK293 Tl ctr=30%
Cc1ccccc1OCC(O)Cn1c(=N)n(Cc2ccccc2)c2ccccc21 (stereo not drawn)	-	-12.2	12	-	-	-12.3	130.0	-	-	99.0%	-	124.7	-
COc1ccccc1-n1c(SCC(=O)NC2CCS(=O)(=O)C2)nc2cc([N+](=O)[O-])ccc21 (stereo not drawn)	-	-	-	-	-	-	.	.	.	.	.	.	.
CCCCNC(=S)N1CCn2cccc2C1c1ccc(F)cc1 (stereo not drawn)	-	-	6	-	-13.6	-9.7	92.5	-	-	81.3%	70.5%	134.0	0.147	KCNK9 inh conf=55.5%;Kir21 sel=-;HEK293 Tl ctr=41.0%
Cc1ccc(NC(=O)C2COc3ccccc3O2)cc1S(=O)(=O)N1CCOCC1 (stereo not drawn)	.	.	.	.	.	-	.	.	.	.	.	.	.
Cc1ccc(C(=O)c2ccccc2C(=O)OCC(=O)NC(C)(C)C)cc1	-	-	-	-	-	-	.	.	.	.	.	.	.
C=C(C)COc1ccc(-c2ncnc(C(F)(F)F)c2-c2ccc(OC)cc2)c(O)c1	-	-	-	-	-	-9.24	.	.	.	.	.	109.0	0.15	KCNK9 inh conf=-;Kir21 sel=-;HEK293 Tl ctr=-
Cc1[nH]c2ccc(F)cc2c1CCN(Cc1cccnc1)C(=S)Nc1ccc(F)cc1	-	-	-	-	-9.6	-9.5	.	.	.	.	.	103	-	KCNK9 inh conf=-;Kir21 sel=-;HEK293 Tl ctr=26%
COc1cc(NC(=O)COc2cc(O)c3c(c2)OC(C)(C)CC3=O)cc(OC)c1	-	-	-	-	-	-	.	.	.	.	.	.	.
O=C(O)C(C(O)c1ccc([N+](=O)[O-])cc1)[n+]1ccccc1 (stereo not drawn)	-	-	-	-	-	-	.	.	.	.	.	.	.
CCC(C(=O)O)n1cnc2scc(-c3ccc(C)c(C)c3)c2c1=O (stereo not drawn)	-	-	-	-	-	-	.	.	.	.	.	.	.
O=C(CNC(=O)Cc1ccccc1)NCC(=O)OCc1ccccc1	-	-	-	-	-	-	.	.	.	.	.	.	.
Cc1ccccc1C(=O)Oc1cccc(Nc2ncnc3ccccc23)c1	-	-	11	-	-7.17	-8.83	152.0	0.289	.	121.0%	+	132.3	0.149
CCN(CC)c1ccc(/C=N/Nc2cccc(C)c2)c(O)c1	-	-	-	-	-	-	.	.	.	.	.	.	.	KCNK9 inh conf=-;Kir21 sel=-;HEK293 Tl ctr=-
Cc1cc(C)c(C#N)c(SCSCc2ccccc2)n1	-	-	6	-	-	-9.72	85.5	0.38	.	110.0%	125.0%	106.7	-
CCCN1CCc2c(sc(NC(=O)c3ccc(S(=O)(=O)N(C)c4ccccc4)cc3)c2C(=O)NC)C1	-	-	15	-	-	-8.99	144.0	0.281	.	-	+	171.3	0.0547
Cc1cc2nc(-c3cccc(NC(=O)c4ccc(Br)o4)c3)oc2cc1C	-	-	-	-	-9.8	-9.5	.	.	.	.	.	121	0.14	KCNK9 inh conf=38%;Kir21 sel=-;HEK293 Tl ctr=-
O=C(Cc1cccs1)NCCSc1c(-c2ccc(Cl)cc2)[nH]c2ccccc12	-	-	19	-	-13.8	-14.4	134.0	0.345	.	124.0%	186.0%	132.0	0.146	KCNK9 inh conf=53.5%;Kir21 sel=-;HEK293 Tl ctr=32.0%
Cc1cc(SCC(=O)c2ccc(O)c(O)c2)nc2ccccc12	-	-	9	-	-	-9.44	99.5	-	-	-	116.0%	120.3	0.142
COC(=O)c1ccc(NC(=S)NC2CCc3ccccc32)cc1 (stereo not drawn)	-	-	7	-	-	-8.79	67.5	-	.	64.7%	57.5%	93.3	-
O=C(Oc1cccc(Nc2ncnc3ccccc23)c1)c1ccccc1Cl	-	-	12	-	-8.97	-9.63	139.5	0.312	.	131.0%	+	139.0	-	KCNK9 inh conf=52.0%;Kir21 sel=41.5%;HEK293 Tl ctr=44.0%
COc1ccc(CN(C)CC2CCCN(CCc3ccc(Cl)cc3)C2)cc1OC (stereo not drawn)	-	-	-	-	-	-	.	.	.	.	.	.	.
CCOc1ccccc1C(=O)OCC(=O)Nc1cc(Cl)ccc1Oc1ccccc1	-	-	8	-	-8.12	-	87.0	-	.	76.3%	106.5%	.	.	KCNK9 inh conf=32.0%;Kir21 sel=-;HEK293 Tl ctr=39.5%
Cn1c(Cc2cccs2)nnc1SCC(=O)Nc1ccc(F)cc1F	-	-	-	-	-	-	.	.	.	.	.	.	.
CC(C)(C)OC(=O)NCc1ccc(CNC(=O)c2nc[nH]c2C(=O)N2CCN(C(=O)OC(C)(C)C)CC2)cc1	.	.	.	.	.	-	.	.	.	.	.	.	.
O=C(CCc1nnc(CCCc2ccccc2)o1)NCC(F)(F)F	-	-	-	-	-	-	.	.	.	.	.	.	.
Cc1ccc(Nc2nc(NCCO)c3ccccc3n2)cc1C	-	-6.87	7	-	-	-11.8	101.5	-	-	66.0%	83.5%	128.3	-

High-throughput results as filed in PubChem BioAssay.
